Test results reported in ChEMBL document CHEMBL2146396, “Design, synthesis and evaluation of novel metalloproteinase inhibitors based on L-tyrosine scaffold” (Bioorg Med Chem, 2012).

How the values were obtained:
[1] = target: 72 kDa type IV collagenase (Homo sapiens, UniProt P08253); experiment: Inhibition of MMP2 using BML-P125-9090 as substrate after 30 mins by microplate reader analysis
Procedure, shortened: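 Colorimetric kit assay. Enzyme and inhibitor were preincubated 30 min at 37 °C in assay buffer equilibrated to 37 °C. Substrate was then added to start the reaction. A412 was read continuously at 1 min intervals for 10 min. IC50 was derived from the readings.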

[2] = target: T1, Histone deacetylase 8 (Homo sapiens, UniProt Q9BY41); experiment: Inhibition of HDAC8 after 45 mins by microplate fluorometric analysis
T1 sequence (Q9BY41 whole entry): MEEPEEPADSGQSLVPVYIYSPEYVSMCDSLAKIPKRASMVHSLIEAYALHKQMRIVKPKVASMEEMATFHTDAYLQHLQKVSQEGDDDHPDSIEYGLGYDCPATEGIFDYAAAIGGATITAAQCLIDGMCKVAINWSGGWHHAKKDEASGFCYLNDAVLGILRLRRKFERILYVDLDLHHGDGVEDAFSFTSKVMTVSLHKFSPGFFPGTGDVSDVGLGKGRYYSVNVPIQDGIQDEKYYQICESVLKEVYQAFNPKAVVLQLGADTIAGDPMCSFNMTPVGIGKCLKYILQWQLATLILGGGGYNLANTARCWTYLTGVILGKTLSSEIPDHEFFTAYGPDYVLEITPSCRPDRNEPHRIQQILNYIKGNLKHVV

72 kDa type IV collagenase, sequence (P08253 whole entry): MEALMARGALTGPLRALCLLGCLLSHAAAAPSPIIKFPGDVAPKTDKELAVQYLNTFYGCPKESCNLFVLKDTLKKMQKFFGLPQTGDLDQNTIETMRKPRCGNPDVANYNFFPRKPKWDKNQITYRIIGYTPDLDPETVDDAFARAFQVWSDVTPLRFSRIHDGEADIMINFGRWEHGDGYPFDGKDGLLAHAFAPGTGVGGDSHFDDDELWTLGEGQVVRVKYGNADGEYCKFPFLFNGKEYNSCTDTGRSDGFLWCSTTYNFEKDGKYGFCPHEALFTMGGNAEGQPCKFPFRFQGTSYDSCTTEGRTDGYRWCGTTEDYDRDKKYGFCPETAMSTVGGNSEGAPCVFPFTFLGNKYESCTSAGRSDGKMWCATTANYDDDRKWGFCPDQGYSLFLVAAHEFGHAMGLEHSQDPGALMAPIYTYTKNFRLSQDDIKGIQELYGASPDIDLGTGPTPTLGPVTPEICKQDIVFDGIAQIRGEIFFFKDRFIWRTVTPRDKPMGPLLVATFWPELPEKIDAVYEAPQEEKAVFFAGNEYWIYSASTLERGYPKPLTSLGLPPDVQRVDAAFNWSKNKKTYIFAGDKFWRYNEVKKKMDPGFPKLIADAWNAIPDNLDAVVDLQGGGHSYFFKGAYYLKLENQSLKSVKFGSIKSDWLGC

SMILES	IC50 [1] [µM]	IC50 [2] [µM]
COC(=O)[C@H](Cc1ccc(OCc2ccccc2)cc1)NC(=O)c1ccccc1	67.5	> 1000
COC(=O)[C@H](Cc1ccc(OCc2ccccc2)cc1)NC(=O)c1ccc(C)cc1	83.7	> 1000
COC(=O)[C@H](Cc1ccc(OCc2ccccc2)cc1)NC(C)=O	27.6	872
COC(=O)[C@H](Cc1ccc(OCc2ccccc2)cc1)NS(C)(=O)=O	17.8	754
COC(=O)[C@H](Cc1ccc(OCc2ccccc2)cc1)NS(=O)(=O)c1ccc(C)cc1	10.7	> 1000
COC(=O)[C@H](Cc1ccc(OCCc2ccccc2)cc1)NC(=O)c1ccccc1	74.6	> 1000
COC(=O)[C@H](Cc1ccc(OCCc2ccccc2)cc1)NC(=O)c1ccc(C)cc1	85.5	> 1000
COC(=O)[C@H](Cc1ccc(OCCc2ccccc2)cc1)NC(C)=O	12.5	825
COC(=O)[C@H](Cc1ccc(OCCc2ccccc2)cc1)NS(C)(=O)=O	2.4	> 1000
COC(=O)[C@H](Cc1ccc(OCCc2ccccc2)cc1)NS(=O)(=O)c1ccc(C)cc1	6.3	962
O=C(N[C@@H](Cc1ccc(OCc2ccccc2)cc1)C(=O)O)c1ccccc1	9.8	111
Cc1ccc(C(=O)N[C@@H](Cc2ccc(OCc3ccccc3)cc2)C(=O)O)cc1	8.1	> 1000
CC(=O)N[C@@H](Cc1ccc(OCc2ccccc2)cc1)C(=O)O	3	36.9
CS(=O)(=O)N[C@@H](Cc1ccc(OCc2ccccc2)cc1)C(=O)O	1.4	47.2
Cc1ccc(S(=O)(=O)N[C@@H](Cc2ccc(OCc3ccccc3)cc2)C(=O)O)cc1	2.5	505
O=C(N[C@@H](Cc1ccc(OCCc2ccccc2)cc1)C(=O)O)c1ccccc1	7.6	253

SMILES	IC50 [1] [µM]	IC50 [2] [µM]
Cc1ccc(C(=O)N[C@@H](Cc2ccc(OCCc3ccccc3)cc2)C(=O)O)cc1	4.5	386
CC(=O)N[C@@H](Cc1ccc(OCCc2ccccc2)cc1)C(=O)O	0.75	121
CS(=O)(=O)N[C@@H](Cc1ccc(OCCc2ccccc2)cc1)C(=O)O	0.12	102
Cc1ccc(S(=O)(=O)N[C@@H](Cc2ccc(OCCc3ccccc3)cc2)C(=O)O)cc1	0.27	> 1000
O=C(N[C@@H](Cc1ccc(OCc2ccccc2)cc1)C(=O)NO)c1ccccc1	1.7	9.3
Cc1ccc(C(=O)N[C@@H](Cc2ccc(OCc3ccccc3)cc2)C(=O)NO)cc1	0.46	30.7
CC(=O)N[C@@H](Cc1ccc(OCc2ccccc2)cc1)C(=O)NO	0.037	5.8
CS(=O)(=O)N[C@@H](Cc1ccc(OCc2ccccc2)cc1)C(=O)NO	0.067	3.6
Cc1ccc(S(=O)(=O)N[C@@H](Cc2ccc(OCc3ccccc3)cc2)C(=O)NO)cc1	0.025	42.4
O=C(N[C@@H](Cc1ccc(OCCc2ccccc2)cc1)C(=O)NO)c1ccccc1	0.9	27.8
Cc1ccc(C(=O)N[C@@H](Cc2ccc(OCCc3ccccc3)cc2)C(=O)NO)cc1	3.9	52.5
CC(=O)N[C@@H](Cc1ccc(OCCc2ccccc2)cc1)C(=O)NO	0.013	14.4
CS(=O)(=O)N[C@@H](Cc1ccc(OCCc2ccccc2)cc1)C(=O)NO	0.029	9.5
Cc1ccc(S(=O)(=O)N[C@@H](Cc2ccc(OCCc3ccccc3)cc2)C(=O)NO)cc1	0.017	82.5
COc1ccc(S(=O)(=O)N(CC(=O)NO)CC(C)C)cc1	0.014	–
